The source made the active and inactive calls. No cut-off for these calls is given here.
What was measured:
[1] = biological target: Tyrosine-protein kinase Lyn (Homo sapiens, UniProt P07948); test: Inhibition of LYN
[2] = Antitumor activity against human U87MG cells xenografted mouse administered intravenously thrice a week for two weeks; assay type: functional, U-87MG ATCC; conditions: U-87 MG, iv, 336 h, read-out: MED
In short: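 Nude mice bearing U87MG glioma xenografts; dosed iv in PBS at the stated doses and schedules for 2 weeks. Tumor growth was monitored twice weekly, and tumor volume was determined by a previously described method.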

[3] = biological target: Mitogen-activated protein kinase kinase kinase 8 (Homo sapiens, UniProt P41279); test: Inhibition of Tpl2
[4] = biological target: MAP kinase-activated protein kinase 2 (Homo sapiens, UniProt P49137); test: Inhibition of MK2
[5] = Inhibition of IGFR
[6] = biological target: Vascular endothelial growth factor receptor 2 (Homo sapiens, UniProt P35968); test: Inhibition of KDR
[7] = biological target: RAC-alpha serine/threonine-protein kinase (Homo sapiens, UniProt P31749); test: Inhibition of AKT1
[8] = biological target: Dual specificity mitogen-activated protein kinase kinase 1 (Homo sapiens, UniProt Q02750); test: Inhibition of MEK1
[9] = biological target: Cyclin-dependent kinase 4 (Homo sapiens, UniProt P11802); test: Inhibition of CDK4
[10] = biological target: Tyrosine-protein kinase BTK (Homo sapiens, UniProt Q06187); test: Inhibition of BTK
[11] = Inhibition of GSK3
LNCaP = test: Growth inhibition of human LNCap cells; assay type: functional, cell-based
[12] = biological target: T1, Inhibitor of nuclear factor kappa-B kinase subunit beta (Homo sapiens, UniProt O14920); test: Inhibition of IKK-beta
T1 sequence (O14920 whole entry): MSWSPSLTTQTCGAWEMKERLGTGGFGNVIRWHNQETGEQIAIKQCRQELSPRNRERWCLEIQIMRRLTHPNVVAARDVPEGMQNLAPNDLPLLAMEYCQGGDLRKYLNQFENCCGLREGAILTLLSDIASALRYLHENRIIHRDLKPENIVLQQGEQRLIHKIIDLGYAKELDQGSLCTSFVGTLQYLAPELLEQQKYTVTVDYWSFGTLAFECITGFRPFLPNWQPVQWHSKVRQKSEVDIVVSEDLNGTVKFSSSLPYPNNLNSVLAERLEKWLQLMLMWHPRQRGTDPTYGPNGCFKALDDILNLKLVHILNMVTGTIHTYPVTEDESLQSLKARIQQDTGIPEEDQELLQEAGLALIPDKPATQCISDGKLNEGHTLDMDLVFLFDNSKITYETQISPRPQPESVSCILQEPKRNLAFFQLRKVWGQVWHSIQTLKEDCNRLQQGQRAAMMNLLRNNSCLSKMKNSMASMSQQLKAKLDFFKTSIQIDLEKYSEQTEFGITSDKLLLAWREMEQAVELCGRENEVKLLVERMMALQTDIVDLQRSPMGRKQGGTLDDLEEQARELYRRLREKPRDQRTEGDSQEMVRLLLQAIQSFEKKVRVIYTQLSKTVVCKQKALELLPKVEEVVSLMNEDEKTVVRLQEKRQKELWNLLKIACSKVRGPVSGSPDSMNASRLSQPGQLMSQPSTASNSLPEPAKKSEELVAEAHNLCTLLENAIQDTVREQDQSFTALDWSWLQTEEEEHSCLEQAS

[13] = biological target: T2, Phosphatidylinositol 4,5-bisphosphate 3-kinase catalytic subunit alpha isoform (Homo sapiens, UniProt P42336); test: Inhibition of PI3K expressed in Escherichia coli by microtiter plate-based fluorescence polarization assay
In short: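 Fluorescence polarization assay of PI3K activity with PIP2 substrate. Reactions contained 20 mM Hepes pH 7.5, 2 mM MgCl2, 0.05% CHAPS, 0.01% βME, 20 µM PIP2 and 25 µM ATP, and ran 15–30 min at room temperature. They were stopped with buffer holding 10 nM TAMRA-labeled probe and 40 nM GST-GRP1 (E. coli-expressed detector), then incubated 1–2 h before FP readout.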

[14] = Antitumor activity against human U87MG cells xenografted mouse administered intravenously twice a week for two weeks; assay type: functional, U-87MG ATCC; conditions: U-87 MG, iv, 336 h, read-out: MED
In short: (§1)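 Nude mice bearing U87MG glioma xenografts; compound in PBS given intravenously on the stated schedule for 2 weeks. Tumor growth was monitored twice a week, and tumor volume was determined by a previously described method. Efficacy was expressed as minimum efficacious dose.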

[15] = biological target: Serine/threonine-protein kinase mTOR (Homo sapiens, UniProt P42345); test: Inhibition of mTOR
[16] = biological target: Ribosomal protein S6 kinase beta-1 (Homo sapiens, UniProt P23443); test: Inhibition of S6K1
[17] = Antitumor activity against human U87MG cells xenografted mouse administered intravenously once a week for two weeks; assay type: functional, U-87MG ATCC; conditions: U-87 MG, iv, 336 h, read-out: MED; in short: as §1
[18] = Half life in mouse at 5 mg/kg, iv; assay type: ADME, organism-based; parameters: dose 5 mg/kg, route intravenous; conditions: in vivo
In short: (§2)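 Nude mice received a single intravenous bolus of 5 mg/kg. Plasma levels of parent and the 11-deacetylated metabolite were followed over time to derive clearance, volume of distribution and half-life.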

[19] = Chemical stability at pH 7.4; assay type: physicochemical; conditions: buffer, read-out: Stability
In short: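 Compound was incubated with the dipeptide lysine-phenylalanine at pH 7.4. Half-life of amine adduct formation was measured.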

[20] = biological target: T2, Phosphatidylinositol 4,5-bisphosphate 3-kinase catalytic subunit alpha isoform; test: Inhibition of PI3K mediated AKT phosphorylation in PTEN negative human U87MG cells at 30 ng/ml; assay type: cell-based; conditions: U-87MG ATCC
In short: (§3)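 PTEN-negative U87MG cells were plated in six-well plates for 24 h, then treated in growth medium for 6 h against a DMSO control. PI3K pathway phosphorylation was then assessed.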

[21] = Volume of distribution in mouse at 5 mg/kg, iv; assay type: ADME, organism-based; parameters: dose 5 mg/kg, route intravenous; conditions: in vivo, read-out: Vdss; in short: as §2
[22] = biological target: Phosphatidylinositol 4,5-bisphosphate 3-kinase catalytic subunit beta isoform (Homo sapiens, UniProt P42338); test: Inhibition of PI3Kbeta
In short: (§4)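 Fluorescence polarization assay using purchased PI3K enzyme. It was stopped with TAMRA-labeled probe (10 nM) plus GST-GRP1 (40 nM), incubated 1–2 h, and FP was read.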

[23] = Aqueous solubility of the compound; assay type: physicochemical
[24] = biological target: T3, Phosphatidylinositol 4,5-bisphosphate 3-kinase catalytic subunit delta isoform (Homo sapiens, UniProt O00329); test: Inhibition of PI3Kdelta; in short: as §4
T3 sequence (O00329 whole entry): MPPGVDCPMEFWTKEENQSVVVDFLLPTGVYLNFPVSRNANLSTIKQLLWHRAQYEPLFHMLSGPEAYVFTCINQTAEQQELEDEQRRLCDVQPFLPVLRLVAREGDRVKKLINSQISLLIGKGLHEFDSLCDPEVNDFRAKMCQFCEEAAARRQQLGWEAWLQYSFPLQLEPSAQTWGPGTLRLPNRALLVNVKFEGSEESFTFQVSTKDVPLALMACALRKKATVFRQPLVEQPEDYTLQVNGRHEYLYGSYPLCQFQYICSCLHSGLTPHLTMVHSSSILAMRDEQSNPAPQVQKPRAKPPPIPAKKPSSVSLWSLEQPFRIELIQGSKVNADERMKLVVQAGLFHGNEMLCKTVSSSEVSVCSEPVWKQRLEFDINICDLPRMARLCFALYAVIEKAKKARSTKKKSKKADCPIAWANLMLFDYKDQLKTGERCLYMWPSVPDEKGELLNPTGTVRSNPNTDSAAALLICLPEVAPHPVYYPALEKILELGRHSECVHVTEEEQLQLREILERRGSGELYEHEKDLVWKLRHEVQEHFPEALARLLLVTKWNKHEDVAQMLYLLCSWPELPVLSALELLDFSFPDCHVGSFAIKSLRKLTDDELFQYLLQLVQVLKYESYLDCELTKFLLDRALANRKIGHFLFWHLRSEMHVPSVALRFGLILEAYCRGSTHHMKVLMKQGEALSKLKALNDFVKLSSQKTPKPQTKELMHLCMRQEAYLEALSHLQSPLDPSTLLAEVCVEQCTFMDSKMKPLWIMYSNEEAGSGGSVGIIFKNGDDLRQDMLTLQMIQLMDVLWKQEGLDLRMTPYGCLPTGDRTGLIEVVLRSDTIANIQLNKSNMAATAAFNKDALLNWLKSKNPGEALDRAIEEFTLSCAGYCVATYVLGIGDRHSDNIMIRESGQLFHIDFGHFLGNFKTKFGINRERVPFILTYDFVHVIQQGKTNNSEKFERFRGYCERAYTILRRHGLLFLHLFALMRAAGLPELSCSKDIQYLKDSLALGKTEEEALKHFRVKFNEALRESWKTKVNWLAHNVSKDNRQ

[25] = biological target: T2, Phosphatidylinositol 4,5-bisphosphate 3-kinase catalytic subunit alpha isoform; test: Inhibition of PI3K mediated S6K phosphorylation in PTEN negative human U87MG cells at 30 ng/ml; assay type: cell-based; conditions: U-87MG ATCC; in short: as §3
[26] = biological target: Phosphatidylinositol 4,5-bisphosphate 3-kinase catalytic subunit gamma isoform (Homo sapiens, UniProt P48736); test: Inhibition of PI3Kgamma; in short: as §4
[27] = Clearance in mouse at 5 mg/kg, iv; assay type: ADME, organism-based; parameters: dose 5 mg/kg, route intravenous; conditions: in vivo; in short: as §2

T2 sequence (P42336 whole entry, canonical isoform): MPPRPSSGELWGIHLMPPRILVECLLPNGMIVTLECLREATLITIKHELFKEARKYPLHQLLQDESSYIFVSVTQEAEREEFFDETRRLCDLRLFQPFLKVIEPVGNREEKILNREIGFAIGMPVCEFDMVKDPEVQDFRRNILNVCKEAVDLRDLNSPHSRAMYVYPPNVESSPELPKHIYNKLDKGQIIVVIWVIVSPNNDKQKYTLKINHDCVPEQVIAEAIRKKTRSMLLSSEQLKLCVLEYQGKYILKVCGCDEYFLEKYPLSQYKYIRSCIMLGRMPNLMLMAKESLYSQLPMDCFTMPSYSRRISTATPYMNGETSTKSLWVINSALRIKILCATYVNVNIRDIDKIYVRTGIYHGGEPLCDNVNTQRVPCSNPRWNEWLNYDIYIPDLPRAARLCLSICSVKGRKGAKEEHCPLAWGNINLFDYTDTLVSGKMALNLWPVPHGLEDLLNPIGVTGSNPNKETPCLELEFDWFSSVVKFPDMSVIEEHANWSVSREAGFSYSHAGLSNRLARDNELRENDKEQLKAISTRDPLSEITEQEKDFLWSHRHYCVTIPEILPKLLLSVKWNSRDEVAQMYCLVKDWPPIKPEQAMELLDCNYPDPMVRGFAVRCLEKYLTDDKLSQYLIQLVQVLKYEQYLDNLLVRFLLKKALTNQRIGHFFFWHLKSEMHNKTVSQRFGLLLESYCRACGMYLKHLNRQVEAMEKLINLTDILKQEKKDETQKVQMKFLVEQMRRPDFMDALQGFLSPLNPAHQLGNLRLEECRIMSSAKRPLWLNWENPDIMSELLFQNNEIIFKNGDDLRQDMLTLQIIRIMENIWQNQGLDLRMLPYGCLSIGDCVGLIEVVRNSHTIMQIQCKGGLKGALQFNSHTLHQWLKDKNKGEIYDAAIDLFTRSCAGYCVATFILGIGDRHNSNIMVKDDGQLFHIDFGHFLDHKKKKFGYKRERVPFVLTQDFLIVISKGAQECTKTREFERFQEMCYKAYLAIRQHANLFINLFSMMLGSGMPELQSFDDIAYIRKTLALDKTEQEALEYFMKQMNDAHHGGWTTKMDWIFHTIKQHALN
Sequence of MAP kinase-activated protein kinase 2 (P49137 whole entry): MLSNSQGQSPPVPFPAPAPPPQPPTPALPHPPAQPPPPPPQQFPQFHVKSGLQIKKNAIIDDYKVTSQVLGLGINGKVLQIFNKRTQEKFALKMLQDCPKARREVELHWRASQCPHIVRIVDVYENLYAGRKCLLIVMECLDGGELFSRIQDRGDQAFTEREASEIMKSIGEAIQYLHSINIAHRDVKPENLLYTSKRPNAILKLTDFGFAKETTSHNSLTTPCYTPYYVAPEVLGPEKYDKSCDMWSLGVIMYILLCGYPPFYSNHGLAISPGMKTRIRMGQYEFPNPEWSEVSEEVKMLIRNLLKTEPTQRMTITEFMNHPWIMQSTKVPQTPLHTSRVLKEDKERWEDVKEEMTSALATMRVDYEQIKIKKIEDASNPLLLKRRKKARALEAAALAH
Sequence of Vascular endothelial growth factor receptor 2 (P35968 whole entry): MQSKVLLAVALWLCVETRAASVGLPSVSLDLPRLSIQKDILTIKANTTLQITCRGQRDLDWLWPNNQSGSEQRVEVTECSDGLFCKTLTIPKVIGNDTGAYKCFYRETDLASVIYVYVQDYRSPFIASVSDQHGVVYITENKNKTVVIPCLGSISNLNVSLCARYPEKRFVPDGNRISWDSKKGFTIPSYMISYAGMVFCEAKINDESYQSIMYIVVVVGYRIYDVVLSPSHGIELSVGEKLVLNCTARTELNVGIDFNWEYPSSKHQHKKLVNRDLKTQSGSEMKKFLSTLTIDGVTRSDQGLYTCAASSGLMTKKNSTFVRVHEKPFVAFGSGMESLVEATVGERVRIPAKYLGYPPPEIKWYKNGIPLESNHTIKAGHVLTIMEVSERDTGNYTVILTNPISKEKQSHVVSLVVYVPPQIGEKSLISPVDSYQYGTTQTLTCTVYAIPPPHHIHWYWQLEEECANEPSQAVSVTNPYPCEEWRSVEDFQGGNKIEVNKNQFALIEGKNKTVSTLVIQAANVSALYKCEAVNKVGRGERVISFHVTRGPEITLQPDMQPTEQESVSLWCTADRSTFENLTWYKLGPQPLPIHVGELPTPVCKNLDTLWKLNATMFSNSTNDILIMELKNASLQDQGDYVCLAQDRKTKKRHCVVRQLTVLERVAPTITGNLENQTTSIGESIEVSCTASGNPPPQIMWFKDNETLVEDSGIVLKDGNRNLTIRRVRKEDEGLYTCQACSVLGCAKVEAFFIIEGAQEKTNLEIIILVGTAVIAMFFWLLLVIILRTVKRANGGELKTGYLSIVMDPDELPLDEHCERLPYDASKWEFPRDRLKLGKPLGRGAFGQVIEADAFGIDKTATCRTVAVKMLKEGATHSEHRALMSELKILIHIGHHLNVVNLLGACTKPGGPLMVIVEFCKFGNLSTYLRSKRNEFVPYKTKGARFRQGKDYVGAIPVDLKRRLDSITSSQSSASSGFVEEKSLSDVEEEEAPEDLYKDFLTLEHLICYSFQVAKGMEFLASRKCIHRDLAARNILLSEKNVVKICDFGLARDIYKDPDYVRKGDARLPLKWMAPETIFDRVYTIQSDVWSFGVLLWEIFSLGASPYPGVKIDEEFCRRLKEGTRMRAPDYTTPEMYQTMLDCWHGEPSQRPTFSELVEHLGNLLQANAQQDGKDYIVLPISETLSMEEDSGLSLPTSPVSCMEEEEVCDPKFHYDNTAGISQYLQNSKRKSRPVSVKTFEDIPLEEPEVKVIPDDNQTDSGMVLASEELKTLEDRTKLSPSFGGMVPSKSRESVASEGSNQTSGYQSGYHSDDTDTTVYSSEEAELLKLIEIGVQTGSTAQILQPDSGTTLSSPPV
Sequence of Mitogen-activated protein kinase kinase kinase 8 (P41279 whole entry): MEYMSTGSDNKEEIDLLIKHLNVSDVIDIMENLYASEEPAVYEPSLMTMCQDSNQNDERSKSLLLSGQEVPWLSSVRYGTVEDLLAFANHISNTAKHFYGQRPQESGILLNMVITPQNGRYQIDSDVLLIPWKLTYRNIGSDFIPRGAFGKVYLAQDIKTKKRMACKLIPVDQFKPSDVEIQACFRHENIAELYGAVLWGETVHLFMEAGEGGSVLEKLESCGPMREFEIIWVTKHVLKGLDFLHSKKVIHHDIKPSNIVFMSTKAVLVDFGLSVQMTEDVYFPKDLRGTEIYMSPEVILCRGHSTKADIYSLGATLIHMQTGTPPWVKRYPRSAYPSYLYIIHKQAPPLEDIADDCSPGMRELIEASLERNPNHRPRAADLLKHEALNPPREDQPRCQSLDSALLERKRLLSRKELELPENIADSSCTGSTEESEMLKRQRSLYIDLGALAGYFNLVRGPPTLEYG
Sequence of Cyclin-dependent kinase 4 (P11802 whole entry): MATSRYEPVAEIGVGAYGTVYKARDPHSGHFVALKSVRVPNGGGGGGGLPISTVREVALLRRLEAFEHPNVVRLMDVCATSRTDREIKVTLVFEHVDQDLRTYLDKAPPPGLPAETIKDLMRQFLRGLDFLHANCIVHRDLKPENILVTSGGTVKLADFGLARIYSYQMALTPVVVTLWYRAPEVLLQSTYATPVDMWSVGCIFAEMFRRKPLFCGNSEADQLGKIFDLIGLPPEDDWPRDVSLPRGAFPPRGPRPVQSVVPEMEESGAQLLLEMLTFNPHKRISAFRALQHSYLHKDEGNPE
Sequence of Dual specificity mitogen-activated protein kinase kinase 1 (Q02750 whole entry): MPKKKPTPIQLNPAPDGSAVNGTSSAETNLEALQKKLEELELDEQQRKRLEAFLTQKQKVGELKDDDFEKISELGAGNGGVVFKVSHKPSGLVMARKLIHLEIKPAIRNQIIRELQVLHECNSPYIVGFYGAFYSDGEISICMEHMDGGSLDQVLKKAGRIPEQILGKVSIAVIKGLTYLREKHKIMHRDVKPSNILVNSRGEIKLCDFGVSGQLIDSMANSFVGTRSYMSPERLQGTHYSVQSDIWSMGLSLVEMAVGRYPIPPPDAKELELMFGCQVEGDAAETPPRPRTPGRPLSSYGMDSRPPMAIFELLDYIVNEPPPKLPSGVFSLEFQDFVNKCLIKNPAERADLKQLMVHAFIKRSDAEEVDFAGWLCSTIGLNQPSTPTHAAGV
Sequence of Ribosomal protein S6 kinase beta-1 (P23443 whole entry): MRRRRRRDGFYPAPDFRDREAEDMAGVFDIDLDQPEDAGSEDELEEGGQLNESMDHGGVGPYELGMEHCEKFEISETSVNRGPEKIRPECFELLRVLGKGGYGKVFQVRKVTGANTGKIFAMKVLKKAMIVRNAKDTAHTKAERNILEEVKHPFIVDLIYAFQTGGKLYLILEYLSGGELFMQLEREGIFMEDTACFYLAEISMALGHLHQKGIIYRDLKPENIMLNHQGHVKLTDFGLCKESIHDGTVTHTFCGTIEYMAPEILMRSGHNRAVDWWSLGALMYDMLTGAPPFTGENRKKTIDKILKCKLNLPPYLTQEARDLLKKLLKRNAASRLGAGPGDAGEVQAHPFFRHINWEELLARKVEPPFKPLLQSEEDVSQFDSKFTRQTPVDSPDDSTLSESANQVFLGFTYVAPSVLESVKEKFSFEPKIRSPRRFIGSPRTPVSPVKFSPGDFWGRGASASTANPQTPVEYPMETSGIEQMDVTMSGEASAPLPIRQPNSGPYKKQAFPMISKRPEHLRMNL
Sequence of RAC-alpha serine/threonine-protein kinase (P31749 whole entry): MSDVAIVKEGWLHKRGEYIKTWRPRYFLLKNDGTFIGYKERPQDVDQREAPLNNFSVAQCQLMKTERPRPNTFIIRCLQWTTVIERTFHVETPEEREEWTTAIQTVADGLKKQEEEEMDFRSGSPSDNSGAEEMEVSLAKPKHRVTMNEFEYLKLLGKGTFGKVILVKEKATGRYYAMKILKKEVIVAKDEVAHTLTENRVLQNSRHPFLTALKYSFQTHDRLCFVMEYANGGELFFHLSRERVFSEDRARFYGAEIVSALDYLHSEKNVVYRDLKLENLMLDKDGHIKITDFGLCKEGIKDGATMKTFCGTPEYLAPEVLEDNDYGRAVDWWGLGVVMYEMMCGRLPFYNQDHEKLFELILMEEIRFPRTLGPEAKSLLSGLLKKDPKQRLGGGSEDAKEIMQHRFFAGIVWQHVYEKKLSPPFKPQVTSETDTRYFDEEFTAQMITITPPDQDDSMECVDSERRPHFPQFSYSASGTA

Row | SMILES | IC50 [1] | IC50 [3] | IC50 [4] | IC50 [5] | IC50 [6] | IC50 [7] | IC50 [8] | IC50 [9] | IC50 [11] | IC50 (LNCaP) | IC50 [12] | IC50 [13] | minimal effective dose [14] | IC50 [15] | IC50 [16] | minimal effective dose [17] | half-life [18] | half-life [19] | further results
1 | COC[C@H]1OC(=O)/C(=C/N(CCO)C(C)(C)C)C2=C(O)C(=O)C3=C([C@H](OC(C)=O)C[C@]4(C)[C@@H](O)CC[C@@H]34)[C@]21C | > 30 µM | > 40 µM | > 200 µM | > 10 µM | > 10 µM | > 30 µM | > 10 µM | > 50 µM | > 10 µM | 0.128 µM | > 10 µM | 1.11 µM | 7.5 mg/kg | 28.6 µM | > 30 µM | 15 mg/kg |  |  | minimal effective dose [2]: 5 mg/kg; IC50 [10]: > 10 µM
2 | COC[C@H]1OC(=O)c2coc3c2[C@@]1(C)C1=C(C3=O)[C@@H]2CC[C@H](O)[C@@]2(C)C[C@H]1OC(C)=O |  |  |  |  |  |  |  |  |  | 1.46 µM |  | 0.0027 µM |  | 0.193 µM |  |  | 4 min | 4 min | 
3 | COC[C@H]1OC(=O)/C(=C/N(C)CCCN(C)C)C2=C(O)C(=O)C3=C([C@H](OC(C)=O)C[C@]4(C)[C@@H](O)CC[C@@H]34)[C@]21C | > 30 µM | > 40 µM | > 200 µM | > 10 µM | > 10 µM | > 30 µM | > 10 µM | > 50 µM | > 10 µM | 0.389 µM | > 10 µM | 0.064 µM | < 1.25 mg/kg | 2.92 µM | > 30 µM | 2.5 mg/kg | 30 min |  | Activity [20]: Active; Vd [21]: 0.7 L/kg; IC50 [22]: 0.013 µM; solubility [23]: > 10000 µg/mL; IC50 [24]: 0.011 µM; Activity [25]: Active; IC50 [26]: 8 µM; clearance [27]: 50 mL/min/kg
4 | CCN(/C=C1/C(=O)O[C@H](COC)[C@@]2(C)C1=C(O)C(=O)C1=C2[C@H](OC(C)=O)C[C@]2(C)[C@@H](O)CC[C@@H]12)CC |  |  |  |  |  |  |  |  |  | 0.16 µM |  | 0.382 µM |  | 14 µM |  |  |  | 57 min | 
